According to ChEMBL document CHEMBL1140788, “Development of CXCR3 antagonists. Part 3: Tropenyl and homotropenyl-piperidine urea derivatives” (Bioorg Med Chem Lett, 2008):
In brackets after ≈: the same amount, converted by molar mass. Each block holds one compound with its values, some of them ahead of it. Activity calls are given as the source filed them. The calls are words filed in the database; no cut-off is given here.

Assays:
[1] = target: T1, C-X-C chemokine receptor type 3 (Homo sapiens, UniProt P49682); assay: Antagonist activity at human CXCR3 by [35S]GTP-gamma-S binding assay; type: functional
T1 sequence (P49682 whole entry): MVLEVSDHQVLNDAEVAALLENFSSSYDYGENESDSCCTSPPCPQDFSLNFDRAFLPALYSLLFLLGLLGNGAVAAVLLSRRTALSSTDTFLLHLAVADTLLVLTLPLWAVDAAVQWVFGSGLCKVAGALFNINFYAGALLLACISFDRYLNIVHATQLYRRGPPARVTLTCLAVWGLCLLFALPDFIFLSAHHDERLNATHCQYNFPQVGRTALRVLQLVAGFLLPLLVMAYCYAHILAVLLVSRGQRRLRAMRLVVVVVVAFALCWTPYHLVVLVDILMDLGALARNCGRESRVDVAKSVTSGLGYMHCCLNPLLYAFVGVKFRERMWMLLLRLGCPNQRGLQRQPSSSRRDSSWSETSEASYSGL

[2] = Distribution coefficient, log D at pH 7.4; type: physicochemical; conditions: octanol/water
How it was run: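 Octanol–water partition at pH 7.4.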

[3] = Solubility at pH 6.5 buffer; type: physicochemical
[4] = Intrinsic clearance in human liver microsomes at 0.5 uM; type: ADME, Microsome
[5] = target: T2, C-X-C chemokine receptor type 3 (Mus musculus, UniProt O88410); assay: Antagonist activity at mouse CXCR3; type: functional
T2 sequence (O88410 whole entry): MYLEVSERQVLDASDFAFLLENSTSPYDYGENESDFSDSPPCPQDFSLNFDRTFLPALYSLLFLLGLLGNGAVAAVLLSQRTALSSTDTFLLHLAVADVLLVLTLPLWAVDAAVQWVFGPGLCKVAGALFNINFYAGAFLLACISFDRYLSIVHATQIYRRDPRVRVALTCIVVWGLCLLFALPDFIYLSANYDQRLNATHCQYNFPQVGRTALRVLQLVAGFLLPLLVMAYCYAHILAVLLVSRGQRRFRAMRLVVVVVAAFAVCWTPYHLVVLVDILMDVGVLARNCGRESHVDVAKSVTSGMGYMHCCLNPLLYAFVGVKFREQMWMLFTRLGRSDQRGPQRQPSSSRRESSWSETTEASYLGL

[6] = target: Cytochrome P450 2D6 (Homo sapiens, UniProt P10635); assay: Inhibition of CYP2D6; type: ADME
Cytochrome P450 2D6, sequence (P10635 whole entry): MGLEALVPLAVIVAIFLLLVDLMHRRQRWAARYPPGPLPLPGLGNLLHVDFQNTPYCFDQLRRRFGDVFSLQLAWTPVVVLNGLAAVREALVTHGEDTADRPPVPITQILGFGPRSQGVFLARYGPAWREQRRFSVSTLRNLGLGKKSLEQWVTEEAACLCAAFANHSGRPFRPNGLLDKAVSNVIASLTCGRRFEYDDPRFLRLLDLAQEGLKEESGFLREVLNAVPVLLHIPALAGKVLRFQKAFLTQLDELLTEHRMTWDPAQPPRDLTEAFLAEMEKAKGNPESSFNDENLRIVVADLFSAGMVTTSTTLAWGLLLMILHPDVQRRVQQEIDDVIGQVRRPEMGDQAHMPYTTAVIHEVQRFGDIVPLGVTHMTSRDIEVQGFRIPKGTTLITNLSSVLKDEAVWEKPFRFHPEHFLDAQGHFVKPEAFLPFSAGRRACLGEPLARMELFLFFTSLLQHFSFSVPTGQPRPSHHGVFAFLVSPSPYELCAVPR

[7] = species: Homo sapiens; assay: Protein binding to human plasma; conditions: read-out: PPB
[8] = Oral bioavailability in BALB/c mouse at 30 mg/kg; type: ADME, organism-based; conditions: in vivo
How it was run: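 Balb/c mice given 30 mg/kg orally; plasma concentrations followed over time, sampled from 0 to 16 h post dose.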

[9] = Half life in mouse; type: ADME, organism-based; conditions: in vivo
[10] = target: T3, Muscarinic acetylcholine receptor M1 (Homo sapiens, UniProt P11229); assay: Inhibition of muscarinic M1 receptor
T3 sequence (P11229 whole entry): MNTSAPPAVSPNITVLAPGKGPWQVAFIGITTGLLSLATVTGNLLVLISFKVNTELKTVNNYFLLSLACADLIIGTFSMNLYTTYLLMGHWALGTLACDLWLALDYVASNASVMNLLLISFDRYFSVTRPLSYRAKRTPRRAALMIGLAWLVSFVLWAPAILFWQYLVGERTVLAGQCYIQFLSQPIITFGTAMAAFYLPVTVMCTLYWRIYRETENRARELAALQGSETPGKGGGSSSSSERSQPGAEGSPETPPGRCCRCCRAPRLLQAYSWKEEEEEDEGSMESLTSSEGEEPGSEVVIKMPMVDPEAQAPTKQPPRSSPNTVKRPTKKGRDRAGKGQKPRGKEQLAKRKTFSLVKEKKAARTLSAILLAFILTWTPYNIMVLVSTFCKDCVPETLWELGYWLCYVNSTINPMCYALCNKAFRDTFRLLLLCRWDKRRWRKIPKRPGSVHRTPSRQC

[11] = target: T4, Muscarinic acetylcholine receptor M2 (Homo sapiens, UniProt P08172); assay: Inhibition of muscarinic M2 receptor
T4 sequence (P08172 whole entry): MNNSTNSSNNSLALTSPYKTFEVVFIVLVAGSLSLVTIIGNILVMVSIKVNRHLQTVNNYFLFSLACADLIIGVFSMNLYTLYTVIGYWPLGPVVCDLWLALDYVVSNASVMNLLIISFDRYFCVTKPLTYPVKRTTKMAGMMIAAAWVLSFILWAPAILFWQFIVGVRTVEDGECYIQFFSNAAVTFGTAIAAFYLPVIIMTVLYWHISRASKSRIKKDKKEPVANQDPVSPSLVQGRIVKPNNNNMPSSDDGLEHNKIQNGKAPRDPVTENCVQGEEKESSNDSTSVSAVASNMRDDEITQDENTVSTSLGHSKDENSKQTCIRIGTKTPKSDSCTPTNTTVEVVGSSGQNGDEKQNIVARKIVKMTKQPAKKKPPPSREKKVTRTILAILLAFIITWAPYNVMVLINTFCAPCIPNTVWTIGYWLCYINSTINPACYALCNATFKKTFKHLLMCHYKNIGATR

[12] = target: Muscarinic acetylcholine receptor M3 (Homo sapiens, UniProt P20309); assay: Inhibition of muscarinic M3 receptor
Muscarinic acetylcholine receptor M3, sequence (P20309 whole entry): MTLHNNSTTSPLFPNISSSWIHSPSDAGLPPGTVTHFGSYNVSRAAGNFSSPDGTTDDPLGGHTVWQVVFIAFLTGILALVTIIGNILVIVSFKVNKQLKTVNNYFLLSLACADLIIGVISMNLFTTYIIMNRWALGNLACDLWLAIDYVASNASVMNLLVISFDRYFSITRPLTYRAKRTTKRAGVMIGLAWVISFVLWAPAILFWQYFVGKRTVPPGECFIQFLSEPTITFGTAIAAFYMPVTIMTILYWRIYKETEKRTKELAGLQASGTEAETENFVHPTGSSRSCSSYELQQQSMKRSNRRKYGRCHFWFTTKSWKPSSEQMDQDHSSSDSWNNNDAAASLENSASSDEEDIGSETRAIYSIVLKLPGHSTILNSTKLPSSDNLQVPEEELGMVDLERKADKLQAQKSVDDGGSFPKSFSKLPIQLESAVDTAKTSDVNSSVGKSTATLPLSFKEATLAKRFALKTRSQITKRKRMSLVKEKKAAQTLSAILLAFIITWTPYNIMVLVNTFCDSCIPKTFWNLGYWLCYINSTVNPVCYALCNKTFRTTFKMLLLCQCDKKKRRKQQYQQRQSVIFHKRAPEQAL

[13] = target: T5, 5-hydroxytryptamine receptor 1A (Homo sapiens, UniProt P08908); assay: Inhibition of 5HT1A receptor
T5 sequence (P08908 whole entry): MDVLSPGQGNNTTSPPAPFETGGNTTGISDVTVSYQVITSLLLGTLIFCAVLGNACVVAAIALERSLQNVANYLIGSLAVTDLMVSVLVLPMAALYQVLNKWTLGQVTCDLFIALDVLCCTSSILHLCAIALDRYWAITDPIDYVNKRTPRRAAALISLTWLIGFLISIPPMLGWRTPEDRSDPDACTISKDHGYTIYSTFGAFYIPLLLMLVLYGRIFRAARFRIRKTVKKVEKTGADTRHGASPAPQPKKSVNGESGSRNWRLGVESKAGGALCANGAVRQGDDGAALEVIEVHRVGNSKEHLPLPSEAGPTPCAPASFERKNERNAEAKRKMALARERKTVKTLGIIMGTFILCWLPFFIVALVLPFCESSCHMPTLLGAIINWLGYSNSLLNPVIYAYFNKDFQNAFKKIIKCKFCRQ

[14] = Inhibition of sodium channel
[15] = target: 5-hydroxytryptamine receptor 5A (Homo sapiens, UniProt P47898); assay: Inhibition of 5HT5A receptor
5-hydroxytryptamine receptor 5A, sequence (P47898 whole entry): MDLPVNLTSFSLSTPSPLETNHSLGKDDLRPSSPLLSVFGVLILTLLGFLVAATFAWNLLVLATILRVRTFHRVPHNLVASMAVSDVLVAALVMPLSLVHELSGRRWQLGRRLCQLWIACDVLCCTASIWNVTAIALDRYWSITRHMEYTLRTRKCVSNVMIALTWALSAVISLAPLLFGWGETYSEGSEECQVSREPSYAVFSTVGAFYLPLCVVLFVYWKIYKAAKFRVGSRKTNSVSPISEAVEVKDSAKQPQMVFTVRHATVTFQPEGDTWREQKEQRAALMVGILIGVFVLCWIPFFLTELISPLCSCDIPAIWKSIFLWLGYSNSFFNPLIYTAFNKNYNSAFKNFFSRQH

[16] = system: Mus musculus; assay: Ex vivo inhibition of CXCL11-induced mouse CXCR3 receptor internalization in mouse T cells at 30 mg/kg, po after 10 hrs; type: functional, organism-based; parameters: dose 30 mg/kg; conditions: T-cell
How it was run: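 Mice were dosed orally at 30 mg/kg, and plasma was taken at each timepoint after dosing. Activated murine T cells were incubated with that plasma, then stimulated with 3 nM CXCL11 (A75) for 60 min at 37 °C. Agonist was removed and surface CXCR3 was measured by flow cytometry.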

[17] = species: Mus musculus; assay: In vitro inhibition of CXCL11-induced mouse CXCR3 receptor internalization in mouse T cells in presence of 90% naive mouse plasma; conditions: T-cell, read-out: pA2 (converted)
[18] = system: Mus musculus; assay: Ex vivo inhibition of CXCL11-induced mouse CXCR3 receptor internalization in mouse T cells at 30 mg/kg, po after 4 hrs; type: functional, organism-based; parameters: dose 30 mg/kg; conditions: T-cell
How it was run: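 Mice dosed orally at 30 mg/kg; plasma collected at timepoints post dose and incubated with activated murine T cells, then 3 nM CXCL11 (A75) for 60 min at 37 °C; agonist removed, surface CXCR3 measured by flow cytometry.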

Compound: O=C(Nc1cc(C(F)(F)F)cc(C(F)(F)F)c1)NC1CCN(CCC2CCS(=O)(=O)C2)CC1 (stereo not given)
- Ki [1]: 1100 nM
- logD [2]: 2.8
- solubility [3]: 1360 µg/mL (≈ 2710 µM)
- microsomal CLint at 0.5 µM [4]: 3.5 µL/min/mg
- bioavailability [8]: 52%
- half-life [9]: 5.5 h

Compound: CC(C)(C)C(=O)N1CCC(CN2CCC(NC(=O)Nc3cc(C(F)(F)F)cc(C(F)(F)F)c3)CC2)CC1
- Ki [1]: 60 nM
- logD [2]: 4.2
- solubility [3]: 45 µg/mL (≈ 83.9 µM)
- microsomal CLint at 0.5 µM [4]: 80 µL/min/mg
- fraction unbound [7]: 0.01

Compound: CC(=O)N1C2C=C(CN3C4CCC3CC(NC(=O)Nc3cc(F)cc(C(F)(F)F)c3)C4)CC1CCC2 (stereo not given)
- Ki [1]: 7 nM
- logD [2]: 3.1
- solubility [3]: 40 µg/mL (≈ 78.7 µM)
- microsomal CLint at 0.5 µM [4]: 7 µL/min/mg
- Ki [5]: 6 nM
- Ki [10]: 230 nM
- Ki [11]: 280 nM
- Ki [12]: 1200 nM
- Ki [13]: 280 nM
- Ki [14]: 570 nM
- Ki [15]: 3000 nM
- Ki [6]: 15000 nM
- bioavailability [8]: 70%
- Activity [16]: Active
- Kb [17]: 95.5 nM

Compound: CC(=O)N1CCC(CN2CCC(NC(=O)Nc3cc(C(F)(F)F)cc(C(F)(F)F)c3)CC2)CC1
- Ki [1]: 180 nM
- logD [2]: 3.1
- solubility [3]: 850 µg/mL (≈ 1720 µM)
- microsomal CLint at 0.5 µM [4]: 4.5 µL/min/mg

Compound: CCOC(=O)N1C2C=C(CN3CCC(NC(=O)Nc4cc(F)cc(C(F)(F)F)c4)CC3)CC1CC2 (stereo not given)
- Ki [1]: 190 nM
- logD [2]: 4.6
- microsomal CLint at 0.5 µM [4]: 48 µL/min/mg
- Ki [5]: 950 nM

Compound: CC(C)C(=O)N1C2C=C(CN3CCC(NC(=O)Nc4cc(F)cc(C(F)(F)F)c4)CC3)CC1CC2 (stereo not given)
- Ki [1]: 28 nM
- logD [2]: 3.9
- microsomal CLint at 0.5 µM [4]: 58 µL/min/mg
- Ki [5]: 180 nM

Compound: CC(=O)N1C2CCC1CC(CN1CCC(NC(=O)Nc3cc(F)cc(C(F)(F)F)c3)CC1)C2 (mixture of isomers)
- Ki [1]: 120 nM
- logD [2]: 2.8
- Ki [5]: 650 nM

Compound: O=C(Nc1ccc2ccccc2c1)NC1CCN(C/C2=C/CCCCCC2)CC1
- solubility [3]: 0.1 µg/mL (≈ 0.255 µM)
- microsomal CLint at 0.5 µM [4]: 72 µL/min/mg
- bioavailability [8]: 1%
- fraction unbound [7]: < 0.001

Compound: CC(=O)c1cccc(NC(=O)NC2CCN(CC3=CC4CCCC(C3)N4C(C)=O)CC2)c1 (stereo not given)
- Ki [1]: 280 nM
- logD [2]: 2.8
- microsomal CLint at 0.5 µM [4]: 10 µL/min/mg

Continued, in another order:

- Ki [1]: 26 nM
- logD [2]: 5.1
- solubility [3]: < 1 µg/mL
- microsomal CLint at 0.5 µM [4]: 82 µL/min/mg
- Ki [5]: 400 nM
- Ki [6]: 5000 nM
- fraction unbound [7]: 0.001
Compound: CC1(C)[C@H]2CC=C(CN3CCC(NC(=O)Nc4cc(C(F)(F)F)cc(C(F)(F)F)c4)CC3)[C@@H]1C2

- Ki [1]: 27 nM
- logD [2]: 3
- microsomal CLint at 0.5 µM [4]: 11 µL/min/mg
- Ki [5]: 120 nM
Compound: CC(=O)N1C2C=C(CN3CCC(NC(=O)Nc4cc(F)cc(C(F)(F)F)c4)CC3)CC1CC2 (stereo not given)

- Ki [1]: 9 nM
- logD [2]: 3.4
- microsomal CLint at 0.5 µM [4]: 9 µL/min/mg
- Ki [5]: 38 nM
Compound: CC(=O)N1C2C=C(CN3CCC(NC(=O)Nc4cc(F)cc(C(F)(F)F)c4)CC3)CC1CCC2 (stereo not given)
- Activity [18]: Active
- Kb [17]: 186 nM

- Ki [1]: 10 nM
- logD [2]: 4.5
- microsomal CLint at 0.5 µM [4]: 74 µL/min/mg
- Ki [5]: 57 nM
Compound: CC(C)(C)C(=O)N1C2C=C(CN3CCC(NC(=O)Nc4cc(F)cc(C(F)(F)F)c4)CC3)CC1CCC2 (stereo not given)

- Ki [1]: 18 nM
- logD [2]: 4.2
- microsomal CLint at 0.5 µM [4]: 60 µL/min/mg
- Ki [5]: 100 nM
Compound: CC(C)(C)C(=O)N1C2C=C(CN3CCC(NC(=O)Nc4cc(F)cc(C(F)(F)F)c4)CC3)CC1CC2 (stereo not given)

- Ki [1]: 20 nM
- logD [2]: 3.4
- microsomal CLint at 0.5 µM [4]: 9 µL/min/mg
- Ki [5]: 80 nM
Compound: O=C(Nc1cc(F)cc(C(F)(F)F)c1)NC1CCN(CC2=CC3CCC(C2)N3C(=O)C2CC2)CC1 (stereo not given)

- Ki [1]: 3 nM
- logD [2]: 2.7
- microsomal CLint at 0.5 µM [4]: 50 µL/min/mg
- Ki [5]: 6 nM
Compound: CC(=O)N1C2C=C(CN3CCC(NC(=O)Nc4cc(F)cc(OC(C)C)c4)CC3)CC1CCC2 (stereo not given)

- Ki [1]: 11 nM
- logD [2]: 2.5
- microsomal CLint at 0.5 µM [4]: 22 µL/min/mg
- Ki [5]: 33 nM
Compound: CC(=O)N1C2C=C(CN3CCC(NC(=O)Nc4cccc(OC(C)C)c4)CC3)CC1CCC2 (stereo not given)
